Compound activity as filed in PubChem.
Hits are enriched below; roughly 1.9% of the tested compounds scored in any of these assays.
MsrA inhibitor: bovine MsrA enzyme inhibitors, primary screen, biochemical, absorbance, HTS; purified bovine MsrA, absorbance read-out; inhibition, % at 15.5 µM; hit rate 0.75% among 360,000; in the data active = inhibition above about 4.5%;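 also: 0% = vehicle wells with enzyme and 100% = reference inhibitor wells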
Glyco luc inh: increase of ERlucT glycosylation luciferase signal, primary screen, N-linked glycosylation inhibitor project, D54 ERlucT cells, luminescence, set 2. reporter increase, % at 12.5 µM. D54 ERlucT glycosylation luciferase reporter, 24 h; percent of 100 nM tunicamycin response. hit rate 0.23% among 360,000;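 active = mean luciferase reporter signal, scaled so untreated is 0 and the glycosylation-blocking control 100, at or above a set limit in every replicate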;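 also: luciferase carries N-glycosylation sites so blocking glycosylation raises the light; 0% = median of neutral control wells and 100% = median of 100 nM tunicamycin wells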
aDG glyco up: activators of alpha-DG glycosylation, primary screen, uHTS, Pro5-aDG cells, AlphaScreen; alpha-DG glycosylation AlphaScreen (IIH6); 0% Pro5, 100% B10-LARGE cell signal; activation, % at 10 µM; hit rate 0.22% among 360,000;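 active = activation of at least 8% versus controls, or a plate z-score of at least 8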;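 also: Pro5 are CHO cells carrying HIG-tagged alpha-DG that lacks glycosylation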
Vif inh: HIV Vif self-association inhibitors, primary screen, imaging, HEK293T, single point; HEK293T cells, Vif self-association by quenched fluorescence, 24 h; inhibition, % at 7.49 µM; AID 602346, 2012; hit rate 0.35% among 340,000; in the data active = inhibition above about 50%, passing the limit was not always enough
bovine MsrA act: bovine MsrA enzyme activators, primary screen, biochemical, absorbance, HTS; Methionine sulfoxide reductase A (Bos taurus); purified bovine MsrA, absorbance read-out; activation, % at 10.6 µM; hit rate 0.3% among 360,000; AID 602163, 2012; in the data active = activation above about 7.5%;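 also: 0% = vehicle and 100% = reference activator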
UCH37 DUB inh: inhibitors of human UCH37 deubiquitinase, primary screen, biochemical, Ub-AMC cleavage, fluorescence; Ubiquitin carboxyl-terminal hydrolase isozyme L5 (Homo sapiens), Q9Y5K5; hit rate 0.33% among 330,000; inhibition, % (test concentration not listed); AID 588478, 2011; purified proteasome/UCH37;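 active = mean inhibition over replicate wells above about 20%, limit read from the data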;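 also: 0% = compound-free wells with enzyme and 100% = wells lacking proteasome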
Target sequence (Q9Y5K5 whole entry, looked up): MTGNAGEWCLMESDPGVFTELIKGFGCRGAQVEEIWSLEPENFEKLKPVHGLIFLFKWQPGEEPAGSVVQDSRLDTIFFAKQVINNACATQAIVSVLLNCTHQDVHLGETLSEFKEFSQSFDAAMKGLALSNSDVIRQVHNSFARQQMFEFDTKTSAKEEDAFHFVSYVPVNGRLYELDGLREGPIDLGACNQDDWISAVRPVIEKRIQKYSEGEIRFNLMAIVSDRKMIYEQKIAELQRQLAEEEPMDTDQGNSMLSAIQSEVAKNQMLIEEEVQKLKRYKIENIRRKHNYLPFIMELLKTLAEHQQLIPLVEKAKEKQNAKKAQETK
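assay system = human UCH37 enzyme supplied as purified proteasome complex | amount = proteasome at 0.15 nM in the dispensed enzyme solution | schedule = 30 min compound-proteasome preincubation then 25 min substrate reaction, room temperature | measured by = fluorescence, ex 355 nm, em 460 nm | benchmarks = no-proteasome wells (full inhibition) and compound-free wells (no inhibition)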
MsrA act confirm: bovine MsrA activators, retest, confirmation, biochemical, absorbance, HTS; shares compounds with bovine MsrA act; purified bovine MsrA, absorbance read-out; activation, % at 10.6 µM; hit rate 12% among 1,000; in the data active = activation above about 4%;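 also: enzyme coupled to thioredoxin and thioredoxin reductase with NADPH; 0% = vehicle wells and 100% = reference activator wells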
An asterisk follows results filed as active.

How did CC(/C=C/c1ccc2c(c1)OCO2)=NNC(=O)COc1ccccc1C do in these assays?
UCH37 DUB inh: -8

What do the screens show for `O=c1[nH]n2c(=O)c3c([nH]c2c1N=Nc1cccc(Cl)c1)CCC3`?
MsrA inhibitor: 2; Glyco luc inh: 3; aDG glyco up: 0; Vif inh: -1; bovine MsrA act: -8; UCH37 DUB inh: 18

Results for CC(=O)Nc1ccc(S(=O)(=O)NC2=C(N3CCN(C)CC3)C(=O)c3ccccc3C2=O)cc1 ?
MsrA inhibitor: 2; Glyco luc inh: 9; aDG glyco up: 2; Vif inh: -16; bovine MsrA act: 26*; UCH37 DUB inh: 18; MsrA act confirm: 1

Results for Cc1ccc(-n2sc3cc(F)ccc3c2=O)c(C)c1 ?
MsrA inhibitor: -1; Glyco luc inh: -2; aDG glyco up: 3; Vif inh: 3; bovine MsrA act: 14*; MsrA act confirm: 3

How did COc1cc(C=NNC(=O)c2ccc(N)cc2)ccc1OC(=O)c1cccc(C)c1 do in these assays?
UCH37 DUB inh: -13

What do the screens show for `CSc1nc(N2CCOCC2)c2c(c1C#N)CC(C)(C)OC2`?
MsrA inhibitor: 2; Glyco luc inh: -1; aDG glyco up: 0; Vif inh: 2; bovine MsrA act: -3; UCH37 DUB inh: -1

What do the screens show for `Cc1ccc(NN=C(C#N)C(=N)N2CCCCCC2)cc1`?
UCH37 DUB inh: 3

Results for COc1ccc(NC(=O)CCC(=O)NN=Cc2cn(C)nc2C)cc1 ?
UCH37 DUB inh: 1

What do the screens show for `O=C(Nc1n[nH]c(=S)s1)c1ccco1`?
MsrA inhibitor: 2; Glyco luc inh: 1; aDG glyco up: 0; bovine MsrA act: 8.7*; UCH37 DUB inh: 10; MsrA act confirm: 2

How did COc1cc(/C=N/n2c(-c3ccccc3)n[nH]c2=S)ccc1O do in these assays?
MsrA inhibitor: 2; Glyco luc inh: -3; aDG glyco up: 0; Vif inh: -2; bovine MsrA act: -1

What do the screens show for `CC1(c2ccccc2)NC(=O)N(CC(=O)NCCC2=CCCCC2)C1=O` (configuration not stated)?
MsrA inhibitor: 0; Glyco luc inh: 0; aDG glyco up: 0; Vif inh: -4; bovine MsrA act: -6; UCH37 DUB inh: 3

How did Cc1ccc2cc(C#N)c(N3CCCN(S(=O)(=O)c4ccccc4)CC3)nc2c1 do in these assays?
MsrA inhibitor: 0; Glyco luc inh: 3; aDG glyco up: 0; Vif inh: -8; bovine MsrA act: 8.7*; UCH37 DUB inh: -24; MsrA act confirm: -3

How did Cc1nnc(NC(=O)c2nc(S(=O)(=O)Cc3ccccc3)ncc2Cl)s1 do in these assays?
MsrA inhibitor: -1; Glyco luc inh: 4; aDG glyco up: 0; Vif inh: 12; bovine MsrA act: 11*; MsrA act confirm: 1

How did CCOC(=O)c1c(N=CC2=C(O)CC(C)(C)CC2=O)sc(C(C)=O)c1C do in these assays?
UCH37 DUB inh: 6

Results for CC12CCC(C(=O)Nc3ccccc3Br)(CC1=NO)C2(C)C (configuration not stated) ?
UCH37 DUB inh: 5

Results for CC(CCc1ccccc1)NC(=O)/C=C/c1ccc(F)cc1 (configuration not stated) ?
UCH37 DUB inh: 1

How did CSc1nnc2c3c4c(sc3c(=O)n(-c3ccccc3)n12)CC(C)(C)OC4 do in these assays?
MsrA inhibitor: 1; Glyco luc inh: 2; aDG glyco up: 0; bovine MsrA act: 24*; UCH37 DUB inh: 2; MsrA act confirm: -3

What do the screens show for `OC12CCCCC1C(c1ccc3c(c1)OCO3)N(Cc1ccc(F)cc1)CC2` (configuration not stated)?
MsrA inhibitor: 0; Glyco luc inh: 0; aDG glyco up: 0; Vif inh: -7; bovine MsrA act: 9.5*; UCH37 DUB inh: 29*; MsrA act confirm: 0

What do the screens show for `O=C(CSc1ncnc2c1oc1ccccc12)Nc1cccc(C(F)(F)F)c1`?
MsrA inhibitor: 0; Glyco luc inh: 1; aDG glyco up: 0; Vif inh: -6; bovine MsrA act: 8.8*; UCH37 DUB inh: 1; MsrA act confirm: -2

How did CC(=O)Oc1ccccc1N(C(C)=O)S(=O)(=O)c1ccc2ccccc2c1 do in these assays?
MsrA inhibitor: 2; Glyco luc inh: 1; aDG glyco up: 0; Vif inh: -3; bovine MsrA act: -1; UCH37 DUB inh: 0

Results for CCOC(=O)c1sc(N)c(C(=O)OCC)c1C ?
MsrA inhibitor: 1; Glyco luc inh: 0; aDG glyco up: 0; Vif inh: -4; bovine MsrA act: -3; UCH37 DUB inh: -1

Results for CCOc1ccc(-c2c(C(=O)NN=C(C)c3ccco3)nnn2-c2nonc2N)cc1 ?
UCH37 DUB inh: -28

How did CSc1ccc(C=NNC(=O)c2cc(O)cc(O)c2)cc1 do in these assays?
UCH37 DUB inh: -1

Results for O=C1N/C(=N\N=Cc2cccnc2)SC1Cc1ccc(SC(F)F)cc1 (configuration not stated) ?
UCH37 DUB inh: 5

How did O=c1cc(CSc2ccccc2)[nH]c(=S)[nH]1 do in these assays?
MsrA inhibitor: 1; Glyco luc inh: 2; aDG glyco up: 0; Vif inh: 3; bovine MsrA act: 11*; UCH37 DUB inh: 2; MsrA act confirm: 4

Results for NC(=O)NC(=O)CC1S/C(=N/N=Cc2ccccc2)NC1=O (configuration not stated) ?
UCH37 DUB inh: 7

Results for O=C(CNS(=O)(=O)c1ccccc1)NN=Cc1ccc(O)cc1 ?
UCH37 DUB inh: 2

Results for COc1cc(C=NO)ccc1OCc1ccc([N+](=O)[O-])cc1 ?
UCH37 DUB inh: 5

How did COc1cccc(COc2ccccc2C2Nc3ccc(Br)cc3C(=O)N2NC(=O)c2ccncc2)c1 (configuration not stated) do in these assays?
MsrA inhibitor: 1; Glyco luc inh: -2; aDG glyco up: 0; Vif inh: -6; bovine MsrA act: 18*; UCH37 DUB inh: -6; MsrA act confirm: -3

How did CN(C)C=Nc1ncc(C(=O)c2ccccc2)s1 do in these assays?
UCH37 DUB inh: 12

Results for Cc1nn(CCC(=O)NNC(=S)Nc2cccc(Cl)c2)c(C)c1[N+](=O)[O-] ?
MsrA inhibitor: 0; Glyco luc inh: 4; aDG glyco up: 0; Vif inh: 5; bovine MsrA act: 11*; UCH37 DUB inh: 0; MsrA act confirm: 0
